Measurements reported in publication PMC4206749 (Toxicological Research, 2014).

Columns and labels:
[1] = test system: CHL cells (Chinese hamster lung fibroblast cell line); assay: In vitro chromosomal aberration assay; assay type: cell-based; conditions: for Structural aberrations, Others / Gap / Numerical aberrations, PP + ER / Structural aberrations, Chromatid type, ctb / Structural aberrations, Chromatid type, cte / Structural aberrations, Chromosome type, csb / Structural aberrations, Chromosome type, cse: 200 cells
[2] = test system: L5178Y Tk^+/− mouse lymphoma cells; assay: Cytotoxicity assay; assay type: cell-based
[3] = test system: S. typhimurium strains (TA98, TA100, TA1535, and TA1537) or E. coli strain (WP2 uvrA); assay: Bacterial reverse mutation assay, all five tester strains; assay type: cell-based, Salmonella typhimurium, Escherichia coli
Procedure, shortened: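 Pre-incubation Ames test per OECD 471 with S. typhimurium TA98, TA100, TA1535, TA1537 and E. coli WP2 uvrA. Bacteria plus test compound in DMSO (DMSO as negative control), with S9 mix (10% S9 plus cofactors) or 0.1 M phosphate buffer pH 7.4, were incubated 20 min at 37℃ shaking. Plated in histidine/biotin or tryptophan top agar, incubated 48 hr at 37℃, revertants counted. Triplicate plates; dose ratio about 2.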

[4] = test system: 2 Gy irradiated Chinese hamster ovary (CHO)-K1 cells; conditions: 2 Gy irradiated CHO-K1 cells; cited from earlier work
[5] = S9 (−), 24~0 hr continuous, 25 μg/ml
[6] = S9 (−), 24~0 hr continuous, 50 μg/ml

With `Oc1ccc(-c2ccc3cc(O)ccc3c2)c(O)c1` [HS-1793, 4-(6-hydroxy-2-naphthyl)-1,3-benzenediol] the “Structural aberrations, Others” value ([1]; S9 (+), 6~18 hr, 100 μg/ml) was 0, the Growth index ([1]; S9 (−), 6~18 hr, 6.25 μg/ml) was 98% and the “Total frequency (+) Gap” value ([1]; S9 (−), 6~18 hr, 6.25 μg/ml) was 1.5%. For the same compound, the “Total frequency (−) Gap” value ([1]; S9 (−), 6~18 hr, 6.25 μg/ml) was 1%, the Gap ([1]; S9 (−), 6~18 hr, 6.25 μg/ml) was 1 and the “Numerical aberrations, PP + ER” value ([1]; S9 (−), 6~18 hr, 6.25 μg/ml) was 0. For the same compound, the “Structural aberrations, Chromatid type, ctb” value (“Structural aberrations … ctb” for short) ([1]; S9 (−), 6~18 hr, 6.25 μg/ml) was 0, the “Structural aberrations, Chromatid type, cte” value (shortened to “Structural aberrations … cte”) ([1]; S9 (−), 6~18 hr, 6.25 μg/ml) was 2 and the “Structural aberrations, Chromosome type, csb” value (“Structural aberrations … csb” below) ([1]; S9 (−), 6~18 hr, 6.25 μg/ml) was 0. The “Structural aberrations, Chromosome type, cse” value (“Structural aberrations … cse” below) ([1]; S9 (−), 6~18 hr, 6.25 μg/ml) was 0, the “Structural aberrations, Others” value ([1]; S9 (−), 6~18 hr, 6.25 μg/ml) was 0 and the Growth index ([1]; S9 (−), 6~18 hr, 12.5 μg/ml) was 90%. For the same compound, the “Total frequency (+) Gap” value ([1]; S9 (−), 6~18 hr, 12.5 μg/ml) was 2%, the “Total frequency (−) Gap” value ([1]; S9 (−), 6~18 hr, 12.5 μg/ml) was 1% and the Gap ([1]; S9 (−), 6~18 hr, 12.5 μg/ml) was 2. The “Numerical aberrations, PP + ER” value ([1]; S9 (−), 6~18 hr, 12.5 μg/ml) was 0, the “Structural aberrations … ctb” value ([1]; S9 (−), 6~18 hr, 12.5 μg/ml) was 1 and the “Structural aberrations … cte” value ([1]; S9 (−), 6~18 hr, 12.5 μg/ml) was 1. For the same compound, the “Structural aberrations … csb” value ([1]; S9 (−), 6~18 hr, 12.5 μg/ml) was 0, the “Structural aberrations … cse” value ([1]; S9 (−), 6~18 hr, 12.5 μg/ml) was 0 and the “Structural aberrations, Others” value ([1]; S9 (−), 6~18 hr, 12.5 μg/ml) was 0. The Growth index ([1]; S9 (−), 6~18 hr, 25 μg/ml) was 84%, the “Total frequency (+) Gap” value ([1]; S9 (−), 6~18 hr, 25 μg/ml) was 2% and the “Total frequency (−) Gap” value ([1]; S9 (−), 6~18 hr, 25 μg/ml) was 1%. For the same compound, the Gap ([1]; S9 (−), 6~18 hr, 25 μg/ml) was 2, the “Numerical aberrations, PP + ER” value ([1]; S9 (−), 6~18 hr, 25 μg/ml) was 0 and the “Structural aberrations … ctb” value ([1]; S9 (−), 6~18 hr, 25 μg/ml) was 0. The “Structural aberrations … cte” value ([1]; S9 (−), 6~18 hr, 25 μg/ml) was 1, the “Structural aberrations … csb” value ([1]; S9 (−), 6~18 hr, 25 μg/ml) was 1 and the “Structural aberrations … cse” value ([1]; S9 (−), 6~18 hr, 25 μg/ml) was 0. For the same compound, the “Structural aberrations, Others” value ([1]; S9 (−), 6~18 hr, 25 μg/ml) was 0, the Growth index ([1]; S9 (−), 6~18 hr, 50 μg/ml) was 72% and the “Total frequency (+) Gap” value ([1]; S9 (−), 6~18 hr, 50 μg/ml) was 1.5%. The “Total frequency (−) Gap” value ([1]; S9 (−), 6~18 hr, 50 μg/ml) was 1%, the Gap ([1]; S9 (−), 6~18 hr, 50 μg/ml) was 1 and the “Numerical aberrations, PP + ER” value ([1]; S9 (−), 6~18 hr, 50 μg/ml) was 0. The “Structural aberrations … ctb” value ([1]; S9 (−), 6~18 hr, 50 μg/ml) was 1, the “Structural aberrations … cte” value ([1]; S9 (−), 6~18 hr, 50 μg/ml) was 1 and the “Structural aberrations … csb” value ([1]; S9 (−), 6~18 hr, 50 μg/ml) was 0. The “Structural aberrations … cse” value ([1]; S9 (−), 6~18 hr, 50 μg/ml) was 0, the “Structural aberrations, Others” value ([1]; S9 (−), 6~18 hr, 50 μg/ml) was 0 and the Growth index ([1]; S9 (−), 6~18 hr, 100 μg/ml) was 65%. For the same compound, the “Total frequency (−) Gap” value ([1]; S9 (−), 6~18 hr, 100 μg/ml) was 0.5%, the Gap ([1]; S9 (−), 6~18 hr, 100 μg/ml) was 2 and the “Structural aberrations … ctb” value ([1]; S9 (−), 6~18 hr, 100 μg/ml) was 0. The “Structural aberrations … csb” value ([1]; S9 (−), 6~18 hr, 100 μg/ml) was 0, the “Structural aberrations … cse” value ([1]; S9 (−), 6~18 hr, 100 μg/ml) was 0 and the “Structural aberrations, Others” value ([1]; S9 (−), 6~18 hr, 100 μg/ml) was 0. It also gave a Growth index ([1]; S9 (−), 24~0 hr continuous, 6.25 μg/ml) of 93%, a Growth index ([1]; S9 (−), 24~0 hr continuous, 12.5 μg/ml) of 85% and a Growth index [1, 5] of 79%. For the same compound, the Gap [1, 5] was 1, the “Numerical aberrations, PP + ER” value [1, 5] was 1 and the “Structural aberrations … ctb” value [1, 5] was 0. For the same compound, the “Structural aberrations … cte” value [1, 5] was 1, the “Structural aberrations … csb” value [1, 5] was 0 and the “Structural aberrations … cse” value [1, 5] was 0. For the same compound, the “Structural aberrations, Others” value [1, 5] was 0, the Growth index [1, 6] was 72% and the “Total frequency (+) Gap” value [1, 6] was 2%. The “Total frequency (−) Gap” value [1, 6] was 1.5%, the “Structural aberrations … ctb” value [1, 6] was 2 and the “Structural aberrations … cte” value [1, 6] was 1. The “Structural aberrations … csb” value [1, 6] was 0, the “Structural aberrations … cse” value [1, 6] was 0 and the “Structural aberrations, Others” value [1, 6] was 0. The Growth index ([1]; S9 (−), 24~0 hr continuous, 100 μg/ml) was 58%, the “Incidence of structural or numerical chromosomal aberrations” value ([1]; continuous treatment for 24 hr, 6.25, 12.5, 25, 50 and 100 μg/ml, absence of the S9 mix) was “did not induce a significant increase” and the “Incidence of structural or numerical chromosomal aberrations” value ([1]; short term treatment for 6 hr, 6.25, 12.5, 25, 50 and 100 μg/ml, presence or absence of the S9 mix) was “did not induce a significant increase”. The “Cell viability (MTT)” value ([2]; 62.5 μg/ml for 4 hr) was “no reduction of viable cell numbers > 70%”, the “Cell viability (dose-range study)” value ([2]; 24 hr treatments) was “decreased in dose dependent manner” and the “HS-1793 related toxicity (reduced revertant numbers and/or thinning of the background lawn)” value ([3]; 5,000 μg/plate, absence or presence of S9 metabolic activation) was “not observed”. For the same compound, the “Revertant frequencies compared to concurrent vehicle control” value ([3]; any dose (78.1~5,000 μg/plate), any tester strain, with or without the S9 mix) was “No increases in revertant frequencies” and the “ROS and cellular DNA damage” value [4] was “significantly decreased”.
